ChEMBL document CHEMBL4406918, “Inhibitory Effects of Multivalent Polypeptides on the Proliferation and Metastasis of Breast Cancer Cells” (ACS Med Chem Lett, 2019)
Calls of active or inactive are those of the source. The rule behind the calls is not given here. Where a SMILES comes first, the peptide text is derived from it. Side-chain parts run from the residue outwards.

Legend:
4T1 [1] = experiment: Induction of apoptosis in mouse 4T1 cells assessed as necrotic cells at 0.4 mM incubated for 24 hrs by Annexin V-FITC/PI based FACS analysis (reference value: 0.47%); format: functional
4T1 [2] = experiment: Induction of apoptosis in mouse 4T1 cells at 0.8 mM incubated for 24 hrs by PI staining based inverted microscopic method; format: functional, cell-based
How it was run: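 Live–dead staining of 4T1 cells after 24 h exposure, with PI uptake imaged microscopically. A higher 0.8 mM dose was also tested.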

4T1 [3] = experiment: Inhibition of metastasis in mouse 4T1 cells assessed as shortening in actin filaments at 0.2 mM incubated for 24 hrs by Hoechst 33342 staining based confocal laser scanning microscopic method; format: functional, cell-based
How it was run: (§1)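 After 24 h treatment, 4T1 cells were stained with Alexa Fluor 488 phalloidin for F-actin and Hoechst 33342 for nuclei, then imaged by fluorescence microscopy to assess cytoskeleton and cell morphology.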

4T1 [4] = experiment: Induction of apoptosis in mouse 4T1 cells assessed as viable cells at 0.4 mM incubated for 24 hrs by Annexin V-FITC/PI based FACS analysis (reference value: 92.2%); format: functional; settings: 4T1, 24 h, read-out: Activity
[5] = Toxicity in BALB/c mouse xenografted with mouse 4T1 cells assessed as induction of morphological lesions in spleen at 10 mg/kg administered intratumorally and measured after 24 days by H and E staining based inverted optical microscopic method; format: organism-based; settings: in vivo, other, 576 h
4T1 [6] = experiment: Antitumour activity against mouse 4T1 cells xenografted in BALB/c mouse assessed as reduction in size of lung tumor metastatic nodules at 10 mg/kg administered intratumorally and measured after 24 days by H and E staining based inverted optical microscopic method; format: functional, organism-based
How it was run: (§2)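 After 6 doses of 10 mg/kg to 4T1 tumour-bearing BALB/c mice (saline control), lungs were photographed whole and examined histopathologically for the number and size of metastatic nodules.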

4T1 [7] = experiment: Inhibition of metastasis in mouse 4T1 cells assessed as disruption in F-actin arrangement at 0.2 mM incubated for 24 hrs by Hoechst 33342 staining based confocal laser scanning microscopic method; format: functional, cell-based
How it was run: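 After 24 h at 0.2 mM, 4T1 cells were stained for F-actin with Alexa Fluor 488 phalloidin and for nuclei with Hoechst 33342, then imaged by fluorescence for cytoskeletal arrangement and cell morphology.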

4T1 [8] = experiment: Antitumour activity against mouse 4T1 cells xenografted in BALB/c mouse assessed as reduction in number of lung tumor metastatic nodules at 10 mg/kg administered intratumorally and measured after 24 days by H and E staining based inverted optical microscopic method; format: functional, organism-based; how it was run: as §2
4T1 [9] = experiment: Antitumour activity against mouse 4T1 cells xenografted in BALB/c mouse assessed as increase in cytotoxic tumor cell death at 10 mg/kg administered intratumorally and measured after 24 days by H and E staining based inverted optical microscopic method; format: functional, organism-based
How it was run: (§3)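 BALB/c mice bearing subcutaneous 4T1 tumours received 6 doses at 10 mg/kg body weight, matched for YSL monomer molar amount, with saline as control. Tumour sections were stained for H&E, CD31, Ki-67 and TUNEL. n = 5.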

[10] = Toxicity in BALB/c mouse xenografted with mouse 4T1 cells assessed as induction of morphological lesions in liver at 10 mg/kg administered intratumorally and measured after 24 days by H and E staining based inverted optical microscopic method; format: organism-based; settings: in vivo, other, 576 h
4T1 [11] = experiment: Induction of apoptosis in mouse 4T1 cells assessed as early apoptotic cells at 0.4 mM incubated for 24 hrs by Annexin V-FITC/PI based FACS analysis (reference value: 0.76%); format: functional
4T1 [12] = experiment: Antitumour activity against mouse 4T1 cells xenografted in BALB/c mouse assessed as increase in number of TUNEL positive cells at 10 mg/kg administered intratumorally and measured after 24 days by H and E staining based inverted optical microscopic method; format: functional, organism-based; how it was run: as §3
4T1 [13] = experiment: Induction of cell cycle arrest in mouse 4T1 cells assessed as accumulation at G2/M phase at 0.4 mM incubated for 24 hrs by PI staining based flow cytometric analysis (reference value: 19.82%); format: functional
[14] = Toxicity in BALB/c mouse xenografted with mouse 4T1 cells assessed as change in blood urea nitrogen level at 10 mg/kg administered intratumorally and measured after 24 days; format: organism-based; settings: in vivo, other, 576 h
[15] = Toxicity in BALB/c mouse xenografted with mouse 4T1 cells assessed as change in body weight at 10 mg/kg administered intratumorally and measured after 24 days; format: organism-based; settings: in vivo, other, 576 h
How it was run: (§4)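 BALB/c mice bearing subcutaneous 4T1 tumours received 6 doses of 10 mg/kg, with equal YSL-monomer molar amounts across compounds and saline as control. Tumour volume growth curves and body weights were tracked. Mean ± SD, n = 5.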

4T1 [16] = experiment: Antiinvasive activity in mouse 4T1 cells assessed as inhibition of cell invasion at 0.2 mM incubated for 24 hrs by crystal violet staining based matrigel invasion assay relative to control; format: functional; settings: 4T1, 24 h
How it was run: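 4T1 cells, Matrigel-coated Transwell invasion with 0.2 mM compound. Invasion rate comes from counting cells on the underside of the Matrigel-coated porous membrane, relative to untreated control. Mean ± SD, n = 3.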

[17] = molecular target: Matrix metalloproteinase-9 (Mus musculus) (UniProt P41245); experiment: Residual MMP9 activity in mouse 4T1 cells at 0.2 mM incubated for 24 hrs by coomassie brilliant blue staining based gelatin zymography assay relative to control
Matrix metalloproteinase-9 (Mus musculus), sequence (P41245 whole entry): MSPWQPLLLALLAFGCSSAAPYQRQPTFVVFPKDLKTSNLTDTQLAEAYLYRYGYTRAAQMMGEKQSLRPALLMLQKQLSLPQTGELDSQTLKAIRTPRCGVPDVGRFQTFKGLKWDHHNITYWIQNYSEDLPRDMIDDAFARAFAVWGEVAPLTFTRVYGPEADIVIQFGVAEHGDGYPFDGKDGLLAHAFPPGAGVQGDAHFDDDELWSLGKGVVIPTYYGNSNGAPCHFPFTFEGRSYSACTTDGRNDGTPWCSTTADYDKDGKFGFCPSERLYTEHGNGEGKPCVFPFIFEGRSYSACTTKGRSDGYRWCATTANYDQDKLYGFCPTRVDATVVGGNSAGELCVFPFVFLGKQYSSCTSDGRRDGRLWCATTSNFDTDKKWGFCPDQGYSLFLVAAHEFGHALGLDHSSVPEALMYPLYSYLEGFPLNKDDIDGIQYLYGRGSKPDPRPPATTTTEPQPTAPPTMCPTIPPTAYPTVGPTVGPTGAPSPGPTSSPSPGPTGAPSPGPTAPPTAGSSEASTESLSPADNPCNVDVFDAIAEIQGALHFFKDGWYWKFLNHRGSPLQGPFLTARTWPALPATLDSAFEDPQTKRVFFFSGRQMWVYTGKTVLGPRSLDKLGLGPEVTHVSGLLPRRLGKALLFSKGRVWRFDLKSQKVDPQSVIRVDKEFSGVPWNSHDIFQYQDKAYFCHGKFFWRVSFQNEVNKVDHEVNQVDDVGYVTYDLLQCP

4T1 [18] = experiment: Induction of apoptosis in mouse 4T1 cells assessed as late apoptotic cells at 0.4 mM incubated for 24 hrs by Annexin V-FITC/PI based FACS analysis (reference value: 6.62%); format: functional
[19] = Stability in fetal bovine serum assessed as parent compound remaining measured after 12 hrs by RP-HPLC analysis; format: ADME, cell-free, Bos taurus; settings: cattle, read-out: Stability
How it was run: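 Peptides incubated in serum, and the fraction of intact YSL was measured over time up to 12 h, including a 4 h point.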

Erythrocyte = experiment: Hemolytic activity in BALB/c mouse RBC at 3.2 mM incubated for 2 hrs by UV-Vis spectrophotometric analysis; format: ADME, cell-based; settings: 3200 µM
How it was run: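 Hemolysis assay on red blood cells with dendrimers up to 3.2 mM. Result is expressed as hemolysis rate, with under 5% taken as acceptable.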

4T1 [20] = experiment: Antitumour activity against mouse 4T1 cells xenografted in BALB/c mouse assessed as increase in damage of tumor tissue at 10 mg/kg administered intratumorally and measured after 24 days by H and E staining based inverted optical microscopic method; format: functional, organism-based
How it was run: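 Tumours from 4T1-bearing BALB/c mice given 6 doses of 10 mg/kg (saline control) were sectioned and stained with H&E, plus CD31, Ki-67 and TUNEL.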

4T1 [21] = experiment: Inhibition of cell migration in mouse 4T1 cells assessed as wound closure rate at 0.2 mM measured up to 36 hrs by inverted optical microscopic method based wound healing assay (reference value: 82%); format: functional; parameters: scale not given: the % may be the effect or the level left
4T1 [22] = experiment: Antiproliferative activity against mouse 4T1 cells assessed as cell death at 0.2 mM incubated for 24 hrs by MTT assay relative to control; format: functional
How it was run: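 Mouse 4T1 breast cancer cells exposed for 24 h (doses include 0.1 and 0.2 mM), then read by MTT for viability or cell death. Mean ± SD, n = 6.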

4T1 [23] = experiment: Inhibition of cell migration in mouse 4T1 cells assessed as migration frequency at 0.2 mM incubated for 24 hrs by crystal violet staining based transwell assay relative to control; format: functional; parameters: scale not given: the % may be the effect or the level left
How it was run: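 4T1 cells, Transwell migration with 24 h exposure to 0.2 mM. Migration rate comes from counting cells on the bottom of the porous membrane. Mean ± SD, n = 3.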

[24] = Toxicity in BALB/c mouse xenografted with mouse 4T1 cells assessed as change in serum creatinine level at 10 mg/kg administered intratumorally and measured after 24 days; format: organism-based; settings: in vivo, other, 576 h
4T1 [25] = experiment: Induction of cell cycle arrest in mouse 4T1 cells assessed as accumulation at S phase at 0.4 mM incubated for 24 hrs by PI staining based flow cytometric analysis (Rvb =42.35%); format: functional
[26] = Toxicity in BALB/c mouse xenografted with mouse 4T1 cells assessed as induction of morphological lesions in kidney at 10 mg/kg administered intratumorally and measured after 24 days by H and E staining based inverted optical microscopic method; format: organism-based; settings: in vivo, other, 576 h
4T1 [27] = experiment: Inhibition of metastasis in mouse 4T1 cells assessed as formation of pseudopods at 0.2 mM incubated for 24 hrs by SEM analysis; format: functional, cell-based
How it was run: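 4T1 cells treated 24 h, then imaged by scanning electron microscopy for pseudopod formation. Dendrimers were tested at 0.2 mM and the reference at 10–5 mM.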

4T1 [28] = experiment: Induction of cell cycle arrest in mouse 4T1 cells assessed as accumulation at G0/G1 phase at 0.4 mM incubated for 24 hrs by PI staining based flow cytometric analysis (reference value: 37.78%); format: functional
[29] = Toxicity in BALB/c mouse xenografted with mouse 4T1 cells assessed as induction of morphological lesions in heart at 10 mg/kg administered intratumorally and measured after 24 days by H and E staining based inverted optical microscopic method; format: organism-based; settings: in vivo, other, 576 h
4T1 [30] = experiment: Inhibition of metastasis in mouse 4T1 cells assessed as cell shrinkage at 0.2 mM incubated for 24 hrs by Hoechst 33342 staining based confocal laser scanning microscopic method; format: functional; how it was run: as §1
4T1 [31] = experiment: Antiproliferative activity against mouse 4T1 cells at 0.1 mM incubated for 24 hrs by MTT assay; format: functional, cell-based
4T1 [32] = experiment: Antitumour activity against mouse 4T1 cells xenografted in BALB/c mouse assessed as inhibition in tumor growth at 10 mg/kg administered intratumorally and measured every 3 days for 24 days; format: functional, organism-based; how it was run: as §4

SMILES	Activity (4T1 [1])	Activity (4T1 [2])	viability at 400 µM (4T1 [4])	Activity [5]	Activity (4T1 [6])	F-actin disruption (qualitative) (4T1 [7])	Activity (4T1 [8])	Activity [10]	Activity (4T1 [11])	Activity (4T1 [12])	Activity (4T1 [13])	Activity [14]	Activity [15]	inhibition at 200 µM (4T1 [16])	residual activity [17]	Activity (4T1 [18])	remaining at 12 h [19]	Activity (Erythrocyte)	Activity (4T1 [20])	Activity (4T1 [21])	other results
COC(=O)[C@H](CCCCNC(=O)[C@H](CCCCNC(=O)[C@H](CC(C)C)NC(=O)[C@H](CO)NC(=O)[C@@H](N)Cc1ccc(O)cc1)NC(=O)[C@H](CC(C)C)NC(=O)[C@H](CO)NC(=O)[C@@H](N)Cc1ccc(O)cc1)NC(=O)[C@H](CCCCNC(=O)[C@H](CC(C)C)NC(=O)[C@H](CO)NC(=O)[C@@H](N)Cc1ccc(O)cc1)NC(=O)[C@H](CC(C)C)NC(=O)[C@H](CO)NC(=O)[C@@H](N)Cc1ccc(O)cc1	1.23%	Active	77.7%	Non-Toxic	Active	Active	Active	Non-Toxic	0.7%	Active	15.31%	Non-Toxic	Non-Toxic	41%	70%	20.4%	> 80%	Non-Toxic	Active	76%	inhibition (4T1 [3]): Active; Activity (4T1 [9]): Active; Activity (4T1 [22]): 10%; Activity (4T1 [23]): 39%; Activity [24]: Non-Toxic; Activity (4T1 [25]): 46.98%; Activity [26]: Non-Toxic; inhibition (4T1 [27]): inactive; Activity (4T1 [28]): 38.06%; Activity [29]: Non-Toxic; inhibition (4T1 [30]): Active; Activity (4T1 [31]): inactive
COC(=O)[C@H](CCCCNC(=O)[C@H](CC(C)C)NC(=O)[C@H](CO)NC(=O)[C@@H](N)Cc1ccc(O)cc1)NC(=O)[C@H](CC(C)C)NC(=O)[C@H](CO)NC(=O)[C@@H](N)Cc1ccc(O)cc1 (H-YSLK([Leu-Ser-Tyr])-OMe)	0.26%	Active	80.2%	Non-Toxic	Active	Active	Active	Non-Toxic	0.77%	Active	15.35%	Non-Toxic	Non-Toxic	70%	75%	18.8%	> 80%	Non-Toxic	Active	79%	Activity (4T1 [22]): 5%; Activity (4T1 [23]): 68%; Activity [24]: Non-Toxic; Activity (4T1 [25]): 47.25%; Activity [26]: Non-Toxic; Activity (4T1 [32]): Active; Activity (4T1 [28]): 37.72%; Activity [29]: Non-Toxic; Activity (4T1 [31]): inactive
